From PubChem
An excerpt weighted towards active compounds, which were near 1.5% of everything screened.
CCR6 antagonist: CCR6 receptor antagonists, primary screen, cell-based, CHO-K1, luminescence, beta-arrestin, uHTS; C-C chemokine receptor type 6 (Homo sapiens), P51684; CHO-K1 CCR6 PathHunter beta-arrestin, CCL20-stimulated; inhibition, % at 20 µM; actives 0.49% (n = 340,000); AID 493098, 2011;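 active = compounds whose inhibition of the agonist-driven luminescence signal at 20 µM reaches about 50%, limit read from the data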;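 also: cells stimulated with CCL20 at 14 nM final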
APJ ag: agonists of human apelin receptor APJ, primary screen, CHO-K1 cells, PathHunter beta-arrestin, luminescence. AID 2520, 2010. 0% DMSO wells, 100% apelin. activation, % at 20 µM. actives 0.11% (n = 330,000);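 active = activation more than six SD over the plate average, tested at 20 µM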
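Assay system: CHO-K1 APJ beta-arrestin complementation cell line / Compound: single test compound dose, 20 µM final, 1% DMSO / Times: overnight seeding, 90 min compound at 25 °C, 1 h detection / Technique: beta-gal luminescence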
EBI2 antag: EBI2 receptor antagonists, beta-arrestin recruitment, primary screen, cell-based, luminescence, 7a,25-OHC stimulation, uHTS | G-protein coupled receptor 183 (Homo sapiens), P32249 | 7a,25-OHC stimulated | inhibition, % at 5 µM | actives 0.81% (n = 360,000) | AID 651636, 2012; in the data active = inhibition above about 38%;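 also: enzyme fragment complementation signal reports receptor beta-arrestin coupling in cells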
Target sequence (P32249 whole entry, looked up, the tested form may be a part): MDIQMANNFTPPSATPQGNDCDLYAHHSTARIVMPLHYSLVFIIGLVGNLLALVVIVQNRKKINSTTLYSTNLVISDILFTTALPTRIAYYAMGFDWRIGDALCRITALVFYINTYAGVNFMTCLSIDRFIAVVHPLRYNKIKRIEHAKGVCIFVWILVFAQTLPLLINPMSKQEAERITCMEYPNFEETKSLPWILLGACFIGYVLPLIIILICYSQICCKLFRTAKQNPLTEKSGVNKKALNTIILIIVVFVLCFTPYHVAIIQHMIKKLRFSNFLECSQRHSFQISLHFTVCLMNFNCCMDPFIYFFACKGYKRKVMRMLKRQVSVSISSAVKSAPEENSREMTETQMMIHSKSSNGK
APJ antag: antagonists of human apelin receptor APJ, primary screen, CHO-K1 cells, beta-arrestin complementation, luminescence. inhibition, % at 20 µM. actives 0.32% (n = 330,000);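 active = inhibition above about 40% at 20 µM, limit read from the data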;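 also: cells challenged with 10 nM apelin-13 agonist together with compound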
CXCR6 block: CXCR6 receptor inhibitors, primary screen, cell-based, beta-arrestin, luminescence, CHO-K1 PathHunter, 1536-well; C-X-C chemokine receptor type 6 (Homo sapiens), O00574; inhibition, % at 20 µM; actives 0.36% (n = 360,000); in the data active = inhibition above about 34%, passing the limit was not always enough;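 also: antagonist mode with CXCL16 agonist at 10 nM final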
Target sequence (O00574 whole entry, looked up): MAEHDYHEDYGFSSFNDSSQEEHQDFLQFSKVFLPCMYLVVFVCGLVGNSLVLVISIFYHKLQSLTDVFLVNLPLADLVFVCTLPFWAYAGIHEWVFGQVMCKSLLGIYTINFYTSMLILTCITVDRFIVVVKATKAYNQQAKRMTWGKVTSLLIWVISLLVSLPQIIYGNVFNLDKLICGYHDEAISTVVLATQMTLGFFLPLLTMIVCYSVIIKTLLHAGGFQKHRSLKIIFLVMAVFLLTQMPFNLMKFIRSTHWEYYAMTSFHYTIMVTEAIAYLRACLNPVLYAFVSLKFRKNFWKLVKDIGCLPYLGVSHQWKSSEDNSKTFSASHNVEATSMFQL
EBI2 conf: EBI2 antagonist hit retest, beta-arrestin, confirmation, cell-based, single concentration, luminescence, 7a,25-OHC stimulation | shares compounds with EBI2 antag | 7a,25-OHC antagonism | inhibition, % at 5 µM | actives 29% (n = 2,400) | AID 651997, 2013;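 active = inhibition of at least 50%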
EBI2 ag: EBI2 agonist activity of antagonist hits, confirmation, counter-screen for EBI2 antagonist project, cell-based, single concentration, agonist mode, luminescence | shares compounds with EBI2 antag | EBI2-expressing cells, 60 min; 0% vehicle, 100% 7α,25-dihydroxycholesterol control | activation, % at 5 µM | 2,400 tested, under 10 active | AID 652000, 2013;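 active = activation of at least 50%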
bGal counter: E. coli beta-galactosidase enzyme inhibition, confirmation, counter-screen for EBI2 antagonist project, biochemical, luminescence, single concentration | shares compounds with EBI2 antag | AID 652176, 2013 | purified beta-galactosidase, luminescent Galacton Star, 15 min | inhibition, % at 5 µM | actives 1% (n = 2,400);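 active = replicate-average signal at least 3 plate SD below neutral wells, shown as high inhibition, flagging enzyme-inhibiting false positives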;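 also: higher means stronger loss of beta-gal luminescence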
Of the large screens only hits and unclear results are named; the others gave an inactive call (follow-up assays come after a bar, where shown).

C=CCN1C(=O)c2ccc(C(=O)N3CCN(S(=O)(=O)c4cccc(F)c4)CC3)cc2C1=O	none
CNC(=S)N1N=C(c2ccc(OC)cc2)CC1c1ccc(N(C)C)cc1 (stereo unspecified)	EBI2 antag 87 | EBI2 conf 81 | EBI2 ag inactive | bGal counter inactive
COc1ccc(/C=N/n2cnc3c(sc(=S)n3-c3ccccc3)c2=O)cc1	EBI2 antag 51 | EBI2 conf inactive | EBI2 ag inactive | bGal counter inactive
CSc1ccc(CNC(=O)C2CCC(=O)N(CCc3ccc(Cl)cc3)C2)cc1 (stereo unspecified)	EBI2 antag 50 (no result: CCR6 antagonist, APJ ag, APJ antag) | EBI2 conf inactive | EBI2 ag inactive | bGal counter inactive
COc1ccc(CN(Cc2ccc(OC)cc2)S(=O)(=O)c2ccc(-n3cnnn3)c(C)c2)cc1	EBI2 antag 45 | EBI2 conf inactive | EBI2 ag inactive | bGal counter inactive
CC1=C[C@H]2OC(=O)[C@@H](C)[C@H]2C[C@@H]2[C@H]1C[C@@H](O)[C@@]2(C)O	none
CCCCCn1c(N)c(C#N)c2nc3ccccc3nc21	none
CC(Oc1ccc2oc3ccccc3c2c1)C(=O)NC12CC3CC(CC(C3)C1)C2 (stereo unspecified)	EBI2 antag 54 | EBI2 conf inactive | EBI2 ag inactive | bGal counter inactive
O=C(Nc1cc(Cl)ccc1Cl)P(=O)(O)c1ccccc1	none (no result: APJ ag, APJ antag)
CC/C(=N\NC(=O)c1ccc(N(C)C)cc1)c1ccccc1	none
Cc1ccc(-c2cnc(C(O)c3cccc(Cl)c3)[nH]2)cc1 (stereo unspecified)	none (no result: CCR6 antagonist, APJ ag, APJ antag)
Cc1ccc(OCC(=O)N2CCN(S(=O)(=O)c3ccccc3[N+](=O)[O-])CC2)cc1	EBI2 antag 83.7 | EBI2 conf 60.4 | EBI2 ag inactive | bGal counter inactive
Cc1ccccc1CS(=O)(=O)Cc1ccc(C(=O)NCCc2ccccc2)o1	EBI2 antag 37 | EBI2 conf inactive | EBI2 ag inactive | bGal counter inactive
CN1CCC(N(C)S(=O)(=O)c2ccc(NC(=O)COc3ccc(Cl)cc3)cc2)CC1	EBI2 antag 53.7 | EBI2 conf inactive | EBI2 ag inactive | bGal counter inactive
COc1ccc(N(CC(=O)NCCSCc2ccc(C)cc2)S(=O)(=O)c2ccccc2)cc1	EBI2 antag 73 | EBI2 conf inactive | EBI2 ag inactive | bGal counter inactive
Cc1nc(CS(=O)(=O)c2ccc(Cl)cc2)cc(Sc2ccc(Cl)cc2)n1	EBI2 antag 73 | EBI2 conf 62 | EBI2 ag inactive | bGal counter inactive
Cc1ccc2oc(C(=O)N3CCC(N4CCSCC4)CC3)c(C)c2c1	EBI2 antag 71 | EBI2 conf inactive | EBI2 ag inactive | bGal counter inactive
COc1cc(/C=C2\N=C(C)OC2=O)cc(OC)c1OC	none
Cc1cc(Cl)c2oc(C(=O)N3CCN(C(=O)c4ccco4)CC3)c(C)c2c1	EBI2 antag 44 | EBI2 conf inactive | EBI2 ag inactive | bGal counter inactive
CCCCn1nnnc1C(c1cc2ccccc2o1)N1CCCC1 (stereo unspecified)	none (no result: CCR6 antagonist, APJ ag, APJ antag)
O=C1c2cccc([N+](=O)[O-])c2C(=O)N1C1CCCCC1	none
COc1ccc(C(=O)/C=C/c2ccc(F)cc2)c(OC(=O)c2ccc([N+](=O)[O-])cc2)c1	EBI2 antag 54 | EBI2 conf inactive | EBI2 ag inactive | bGal counter inactive
COc1ccc(CCCc2nnc(SCC(=O)N/N=C\c3ccc(O)c(OC)c3)o2)cc1C	none
COc1cccc(NS(=O)(=O)c2ccc(-n3cccn3)cc2)c1	none
O=C(/C=C/c1ccccc1)N1CCN(Cc2nc3ccccc3c(=O)[nH]2)CC1	EBI2 antag 72 | EBI2 conf 75 | EBI2 ag inactive | bGal counter inactive
O=C(NCCc1c[nH]c2ccccc12)C(=O)NCC(c1ccco1)N1CCN(c2ccc(F)cc2)CC1 (stereo unspecified)	EBI2 antag 41 | EBI2 conf inactive | EBI2 ag inactive | bGal counter inactive
CC[n+]1c(C)sc2c(C)cc(C)cc21	none
O=C(c1ccccc1)C1CCN(C(=O)c2ccc(Cl)cc2)CC1	EBI2 antag 86 | EBI2 conf 73 | EBI2 ag inactive | bGal counter inactive
O=C(NC(=S)Nc1cccnc1)c1ccccc1	none
COc1ccc(C(=O)Oc2c(OC)cc(C(=S)N3CCOCC3)cc2OC)cc1OC	none
Cn1cccc1Cc1nnc(SCC(=O)N2CCCC2)n1CCc1ccccc1	none
Cc1cc(C)c(S(=O)(=O)N2CCN(C(=O)c3ccc(-n4nc(C)c(Cl)c4C)cc3)CC2)c(C)c1	EBI2 antag 94 (no result: APJ ag, APJ antag) | EBI2 conf 68 | EBI2 ag inactive | bGal counter inactive
CNC(=S)N1N=C(c2ccc(Br)cc2)CC1c1ccc(Br)cc1 (stereo unspecified)	EBI2 antag 80 | EBI2 conf 70 | EBI2 ag inactive | bGal counter inactive
O=C(Cc1ccc(NC(=O)C2CCCN(C(=O)C3CCC3)C2)cc1)Nc1ccc(C(=O)N2CCOCC2)cc1 (stereo unspecified)	none (no result: APJ ag, APJ antag)
CCc1ccc(/C=C2\SC(N3CCCC3)=NC2=O)cc1	EBI2 antag 73.4 | EBI2 conf inactive | EBI2 ag inactive | bGal counter inactive
COCCNC(=O)C1(C)CCN(C(=O)c2ccc3ccccc3n2)C1 (stereo unspecified)	none (no result: CCR6 antagonist, APJ ag, APJ antag)
Cc1ccc(NC(=O)NC(=O)COc2ccccc2C(N)=O)c(C)c1	none
Cc1ccc(-c2cnc3c(Nc4cccc(OC(F)(F)C(F)F)c4)nccn23)cc1	none (no result: CCR6 antagonist, APJ ag, APJ antag)
Cc1cc(Cl)c2oc(C(=O)N3CCOCC3)c(C)c2c1	none (no result: CCR6 antagonist, APJ ag, APJ antag)
S=C(N/N=C/c1ccccc1Cl)Nc1ccccc1	EBI2 antag 43 | EBI2 conf inactive | EBI2 ag inactive | bGal counter inactive
N=C1SC(c2ccccc2)C(=O)N1c1ncc(Cc2ccccc2)s1 (stereo unspecified)	none
